From PubChem
Many of the other results were omitted from the sample, so hits are more common in it than they were.
IDH1 mut inh: inhibitors of IDH1 R132H reductase, primary screen, biochemical, plate reader, single point | Isocitrate dehydrogenase [NADP] cytoplasmic (Homo sapiens), O75874 | diaphorase/resazurin fluorescence, 60 min | inhibition, % at 10 µM | 0.18% of 70,000 active | AID 624101, 2012; in the data active = inhibition above about 34%; inconclusive = no clear call, values can overlap the other calls; inactive = below about 11%
GASC1 inh: inhibitors of GASC-1 (KDM4C) histone demethylase, primary screen, biochemical, single concentration HTS | GST-KDM4C 2-372, H3K9me3 peptide, LANCE TR-FRET | inhibition, % at 12.5 µM | 0.15% of 96,000 active | AID 720574, 2013;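 active = mean replicate inhibition above about 25%, with at least 55% of replicates also reaching it, limit read from the data, passing the limit was not always enough; inconclusive = only one of those two conditions met; inactive = neither condition met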
Target sequence (Q9H3R0 2-372 limits assumed): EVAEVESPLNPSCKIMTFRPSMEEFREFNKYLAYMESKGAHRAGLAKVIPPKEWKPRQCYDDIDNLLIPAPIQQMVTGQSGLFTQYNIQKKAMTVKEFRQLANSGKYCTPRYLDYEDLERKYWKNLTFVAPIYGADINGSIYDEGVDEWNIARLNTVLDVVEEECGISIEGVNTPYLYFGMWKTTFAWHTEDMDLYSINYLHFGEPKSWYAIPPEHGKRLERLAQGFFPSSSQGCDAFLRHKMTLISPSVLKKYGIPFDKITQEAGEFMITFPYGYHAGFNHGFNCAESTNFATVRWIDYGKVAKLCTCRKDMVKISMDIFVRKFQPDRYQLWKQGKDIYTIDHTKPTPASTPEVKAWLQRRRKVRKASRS
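System: N-terminal GST-fused human GASC-1 (KDM4C) fragment, residues 2-372; amount: enzyme final amount 10 nM; incubation: reaction 30 min RT, detection step 1 h RT; medium: HEPES buffer, pH 7.5, plus ascorbate; technique: LANCE TR-FRET, Eu antibody, ULight-streptavidin, EDTA, ex 340 nm, em 618/671 nm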
Tcruzi prolif: T. cruzi intracellular proliferation inhibitors, primary screen, cell-based, beta-gal Tulahuen parasites, NIH3T3 host, luminescence; T. cruzi beta-gal in NIH3T3, GalScreen luminescence, 90 h; inhibition, % at 8.34 µM; 5.9% of 77,000 active; AID 624255, 2012;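 active = mean inhibition above about 93%, with at least 55% of replicates each passing it, limit read from the data, passing the limit was not always enough; inconclusive = only one of those two conditions holds; inactive = neither condition holds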
Hits are given with their value.

Results for COc1cccc(-c2ccc3c(c2)O[C@@H](CN(C)Cc2ccncc2)[C@@H](C)CN([C@H](C)CO)S3(=O)=O)c1 ?
IDH1 mut inh: inactive; GASC1 inh: 41.8

How did C[C@H]1CN([C@@H](C)CO)S(=O)(=O)c2ccc(/C=C/c3ccccc3)cc2O[C@@H]1CN(C)C(=O)c1ccccc1 do in these assays?
IDH1 mut inh: inactive; GASC1 inh: inactive; Tcruzi prolif: 125.1

What do the screens show for `COc1ccc(S(=O)(=O)Nc2ccc3c(c2)C(=O)N([C@@H](C)CO)C[C@@H](C)[C@H](CN(C)C(=O)Nc2ccccc2)OCCCC[C@@H](C)O3)cc1`?
GASC1 inh: inactive; Tcruzi prolif: 111.2

How did CC(=O)N1CCCCN2[C@@H](CO)[C@@H](c3ccc(-c4ccc(F)cc4)cc3)[C@@H]2C1 do in these assays?
GASC1 inh: inactive; Tcruzi prolif: inactive

Results for COc1ccc(O)c(/C=N/NC(=O)CCCCCCC(=O)Nc2ccccc2O)c1 ?
IDH1 mut inh: inactive

What do the screens show for `CCn1c(O)c(/C=C2/C=CC=N2)c(=O)[nH]c1=S`?
IDH1 mut inh: inactive

What do the screens show for `COc1ccc(Cl)cc1NC(=O)CN1C(=O)c2ccccc2S1(=O)=O`?
IDH1 mut inh: inactive

Results for COc1ccccc1-n1c(SCC(=O)c2ccc3c(c2)CCCC3)nc2ccccc2c1=O ?
IDH1 mut inh: inactive

What do the screens show for `CS(=O)(=O)N(CC(=O)Nc1cccc([N+](=O)[O-])c1)c1ccc(Br)cc1`?
IDH1 mut inh: inactive

Results for Cc1ccc(C(=O)c2oc3ccccc3c2NC(=O)c2cc3ccccc3oc2=O)cc1F ?
IDH1 mut inh: inactive

What do the screens show for `Cc1cc(S(=O)(=O)NCC(=O)O)ccc1Cl`?
IDH1 mut inh: inactive

What do the screens show for `O=C(NCCCn1ccnc1)c1cc(-c2ccc(Br)cc2)nc2ccccc12`?
IDH1 mut inh: 41.7

What do the screens show for `O=C(C[C@@H]1CC[C@H]2[C@@H](COC[C@@H](O)CN2Cc2ccc(Oc3ccccc3)cc2)O1)N1CCN(c2ccccc2)CC1`?
GASC1 inh: inactive; Tcruzi prolif: inactive

How did COc1ccc(S(=O)(=O)Nc2ccc3c(c2)CC(=O)N([C@H](C)CO)C[C@H](C)[C@@H](CN(C)S(=O)(=O)c2ccc(F)cc2)O3)cc1 do in these assays?
IDH1 mut inh: inactive; GASC1 inh: 27.1; Tcruzi prolif: inactive

How did C[C@H]1CCCCO[C@H](CN(C)C(=O)c2ccncc2)[C@@H](C)CN([C@@H](C)CO)C(=O)c2cc(NC(=O)c3ccncc3)ccc2O1 do in these assays?
GASC1 inh: inactive; Tcruzi prolif: inactive

Results for Cc1cc(C(=O)Nc2cccc3c2O[C@@H](CN(C)Cc2ccc(C(=O)Nc4ccccc4N)cc2)[C@H](C)CN([C@H](C)CO)C3=O)n(C)n1 ?
IDH1 mut inh: inactive; GASC1 inh: inactive; Tcruzi prolif: inactive

What do the screens show for `COc1ccc(NC(=O)N(C)C[C@H]2OCc3cnnn3CCCC(=O)N([C@H](C)CO)C[C@H]2C)c(OC)c1`?
IDH1 mut inh: 53.9; GASC1 inh: inactive; Tcruzi prolif: inactive

How did OCc1ccccc1O do in these assays?
IDH1 mut inh: inactive

What do the screens show for `N[C@H]1CC[C@H](CCn2cc(C3CC3)nn2)O[C@@H]1CO`?
GASC1 inh: 31.4

What do the screens show for `CN(C)CC(=O)N[C@H]1CC[C@H](CCn2cc(CN(C)C)nn2)O[C@H]1CO`?
IDH1 mut inh: 101.1; GASC1 inh: 91.5; Tcruzi prolif: inactive

How did O=C(O)c1cc(N(Cc2ccccc2O)Cc2cc(O)ccc2O)ccc1O do in these assays?
IDH1 mut inh: 41.2

How did Cc1ccc(-c2ccc3c(c2)O[C@@H](CN(C)C(=O)Nc2ccc(C(F)(F)F)cc2)[C@H](C)CN([C@@H](C)CO)S3(=O)=O)cc1 do in these assays?
IDH1 mut inh: inactive; GASC1 inh: inactive; Tcruzi prolif: inactive

Results for COC(=O)c1sc(NC(=S)Nc2ccc(Cl)cn2)c(C(=O)OC)c1C ?
IDH1 mut inh: inactive

Results for N#Cc1cccc(-c2ccc([C@H]3[C@H]4CN(S(=O)(=O)c5ccccc5)CCCCN4[C@H]3CO)cc2)c1 ?
GASC1 inh: inactive; Tcruzi prolif: inactive

How did C[C@@H]1O[C@@H](O[C@@H]2[C@@H](O)[C@H](O[C@@H]3[C@@H](O)[C@H](C)O[C@@H](O[C@H]4[C@H](O[C@H]5CC[C@@]6(C)C(CC[C@]7(C)C6CC=C6[C@@H]8CC(C)(C)CC[C@]8(C(=O)O)CC[C@]67C)[C@]5(C)CO)OC[C@H](O)[C@@H]4O)[C@@H]3O)O[C@H](CO)[C@H]2O[C@@H]2O[C@H](CO)[C@@H](O[C@@H]3OC[C@@H](O)[C@H](O)[C@H]3O)[C@H](O)[C@H]2O)[C@H](O)[C@H](O)[C@H]1O (stereo not given in full) do in these assays?
IDH1 mut inh: inactive

How did CN1c2ccc(-c3cccc(F)c3)cc2[C@@H]2[C@@H](CCN2C(=O)C2CCOCC2)[C@@H]1CO do in these assays?
GASC1 inh: inactive; Tcruzi prolif: inactive

Results for COc1cccc(NC(=O)CSc2nc3ccccc3c(=O)n2-c2cccc(C(F)(F)F)c2)c1 ?
IDH1 mut inh: inactive

What do the screens show for `O=S(=O)(Nc1nccs1)c1ccc(NS(=O)(=O)c2cc(Cl)ccc2Cl)cc1`?
IDH1 mut inh: 38.8

Results for Cc1ccccc1S(=O)(=O)N1CC[C@@H]2[C@@H](CO)Nc3ccc(-c4cccc(C#N)c4)cc3[C@@H]21 ?
GASC1 inh: inactive; Tcruzi prolif: inactive

Results for CC1=C(C/C=N/NC(=O)c2ccccc2O)C(C)(C)CCC1 ?
IDH1 mut inh: inactive

What do the screens show for `C[C@@H]1CCCCO[C@@H](CN(C)Cc2ccccc2)[C@@H](C)CN([C@H](C)CO)C(=O)c2cc(NS(=O)(=O)c3ccccc3)ccc2O1`?
IDH1 mut inh: inactive; GASC1 inh: inactive; Tcruzi prolif: inactive

What do the screens show for `O=C1NC(=O)C(C(CC(=O)c2ccccc2)c2ccccc2Br)C(=O)N1` (stereo not given)?
IDH1 mut inh: inactive
